# Assay outcomes as filed in PubChem.
# Myeloid diff 2: myeloid differentiation induction | ER-HoxA9 myeloid progenitors, lysozyme-GFP differentiation, flow cytometry | calls only at 10 µM | hit rate 1% among 360,000 | AID 624256;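 active = normalized GFP-positive differentiation at or above the plate's own cutoff, the solvent-only control mean plus 3 SD; inconclusive = no clear call, values can overlap the other calls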;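 also: cells exposed to compound for four days before flow analysis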
# Granule exo inh: blocks lytic granule exocytosis. TALL-104 LAMP-1 surface exposure, flow cytometry; cells stimulated with thapsigargin and PMA. inhibition, % at 10 µM. hit rate 0.66% among 360,000;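 active = inhibition above about 55%, limit read from the data; inconclusive = no clear call, values can overlap the other calls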
# HNF4A DNA FP: change in binding of human HNF4 alpha to DNA; P41235; HNF4a-FITC DNA binding, fluorescence polarization, 1 h; activity change, % at 10 µM; hit rate 0.3% among 360,000; AID 1224865; in the data active = activity change above about 30%, passing the limit was not always enough
# SENP1 inh: SENP1 (human) catalytic domain inhibition. inhibition, % at 10 µM. hit rate 0.21% among 360,000. recombinant SENP1 catalytic domain, CyPet-SUMO1-YPet FRET cleavage. Q9P0U3. AID 624204;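 active = inhibition at least 30% at 10 µM, raw YFP signal under a set limit, fluorescence ratio 0.5 to 1.5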;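 also: 0% = enzyme with DMSO and 100% = no enzyme wells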
# Target sequence (Q9P0U3 419-644 limits assumed): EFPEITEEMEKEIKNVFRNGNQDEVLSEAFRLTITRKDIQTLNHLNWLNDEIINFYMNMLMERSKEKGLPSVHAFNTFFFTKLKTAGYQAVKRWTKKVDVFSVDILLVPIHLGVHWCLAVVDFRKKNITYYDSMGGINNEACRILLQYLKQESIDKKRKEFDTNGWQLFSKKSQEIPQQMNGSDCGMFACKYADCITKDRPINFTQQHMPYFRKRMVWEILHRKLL
#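 Assay system – human recombinant His6-tagged SENP1 catalytic domain enzyme · Input – SENP1 enzyme, 20 pM final · Buffer or medium – Tris pH 8 buffer plus EDTA, NaCl, BME, BSA, NP40, catalase · Schedule – 50 min reaction at room temperature · Technique – FRET read of cyan and yellow fluorescence · Control set – no-enzyme wells low, DMSO-plus-enzyme wells high control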
# DSG3 Ab inh: inhibitors of pemphigus antibody binding to human desmoglein-3. P32926. DSG3-coupled beads, scFv-anti-DSG3-GFP binding, flow cytometry; hits give low values. binding (percent of control), % at 10 µM. hit rate 0.48% among 310,000;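 active = binding more than 3 SD below its plate's average and above zero; inconclusive = below that plate limit but binding exactly zero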;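 also: hits lower antibody fragment binding to DSG3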
# H9c2 protect: myocardial damage modulation in H9c2 cells; hit rate 0.63% among 360,000; protection from H2O2 cell death, % at 20 µM; AID 588492; H9c2 cardiomyocytes, H2O2 injury protection, ATPLite, 2 h;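 active = compounds giving at least 50% protection of heart cells from peroxide-induced death in the single-dose screen, raw or plate-pattern-corrected value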;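 also: 0% = DMSO wells with peroxide and 100% = DMSO wells without peroxide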
# * = called active by the depositor; i = inactive; ? = inconclusive; / = no result given; + = active, no number. This is a sample that favours compounds with a hit; in the whole collection about 3% have one here.
SMILES,Myeloid diff 2,Granule exo inh,HNF4A DNA FP,SENP1 inh,DSG3 Ab inh,H9c2 protect
O=C(CSc1ccc(F)cc1)Nc1nnc(-c2ccco2)o1,i,6,-1,0,105,4
Cc1ccc2ccc[n+](Cc3ccccc3)c2c1,i,-4,9,26,107,-5
Cc1ccc(N(CC(=O)NCc2ccco2)C(=O)CCC(=O)Nc2nccs2)cc1C,i,13,5,0,/,-3
Cc1nc2ccccc2c(=O)n1/N=C/c1c(O)ccc2ccccc12,i,-1,7,-22,103,74*
Oc1c(Br)cc(Cl)cc1C=Nc1ccccc1Br,i,43,-6,-26,97,72*
O=C(CNCC1CCCO1)NCc1ccco1 (centres undefined),+,4,3,-4,100,11
CC(C)C[C@@H](CN1CCCC1CN1C(=S)NC[C@@H]1Cc1ccc(O)cc1)N1C[C@H](Cc2ccc(O)cc2)N(CC2CCCCC2)C1=S (some centres undefined),i,57*,0,0,102,-40
COc1ccc(C(C(=O)NC(C)(C)C)N(CCC(C)C)C(=O)CCC(=O)Nc2cc(C)on2)cc1 (centres undefined),+,2,3,1,99,1
CCN1C(=O)[C@H]2[C@@H](c3ccc(-c4ccccc4)cc3)N[C@@](C)(C(=O)OC)[C@H]2C1=O,i,-1,-1,2,105,1
CCS(=O)(=O)c1nc(S(=O)(=O)c2ccc(C)cc2)c(N2CCC(O)CC2)s1,i,3,-3,0,98,9
CCN(CC(=O)Nc1ccc(Br)cc1)CC(=O)Nc1cc(C)on1,i,3,3,-2,66*,0
CC(=O)N1CCSc2ccc(S(=O)(=O)NCCc3ccc(Cl)cc3)cc21,i,2,-3,-1,64,-9
COc1cccc(OC)c1NC(=O)Cn1nc(-c2ccc3c(c2)OCCO3)ccc1=O,/,7,-1,2,/,4
CCOC(=O)c1cc2c(c(-c3cccc(-c4cc5ccccc5o4)c3)n1)[C@@H](CCO)N(S(=O)C(C)(C)C)C2 (some centres undefined),i,0,16,-11,/,1
O=[N+]([O-])c1ccc(N=Nc2c(Cl)cc(O)cc2Cl)cc1,?,79*,-2,1,98,-21
CC(C)=C1SC(N2CCCCC2)=NC1=O,i,2,0,1,108,-15
CCCCSCCCNC(=O)Nc1ccc(C)c(C)c1,i,-4,0,1,113,-4
CCCC1=[N+](CC(=O)c2ccc(C)cc2)CCn2cccc21,+,-5,2,6,101,-12
Cc1cccc(NS(=O)(=O)c2cccc(C(=O)NCC(C)(C)N3CCOCC3)c2)c1,+,-2,-1,2,102,7
COc1ccc(-c2cc(C(=O)OCC(=O)NC3CC3)c3ccccc3n2)cc1,i,0,5,-13,90,-9
CCCN(C(=O)C1=COCCO1)c1c(N)n(Cc2ccccc2)c(=O)[nH]c1=O,i,2,-2,-1,93,-3
COc1ccc(-c2ccc(C#N)c(SCC(=O)Nc3sc4c(c3C#N)CCC4)n2)cc1OC,i,3,47*,5,97,-7
C/C(=N\OCC(=O)OCC(=O)NCc1ccccc1)c1ccc2c(c1)OCO2,i,-13,2,2,116,3
COC(=O)CCC(=O)N(C)CC1CCCN(CCc2cccc(C(F)(F)F)c2)C1 (centres undefined),i,3,2,-1,102,3
CCc1noc(C)c1C(=O)N(C)CC(=O)Nc1ccccc1C(F)(F)F,i,-2,-1,0,7.5*,6
Fc1ccc(-c2ccc3c(c2)C2CC3CCN2Cc2ccc3c(c2)OCO3)cc1 (centres undefined),i,-2,2,-1,107,-12
CN(c1ccccc1)S(=O)(=O)c1cccc(NC(=O)C2=NNC(=O)CC2)c1,i,21,-1,1,5.4*,-8
